Read-outs that look alike come from different tables or passages of the source. Marks after values point to notes of the source that are not given here.
Assays:
serum P = test: Serum phosphorus change; format: in vivo, human (Japanese hemodialysis patients with SHPT); settings: for serum P, percent change from the baseline at the end of the treatment or withdrawal: mean ± SD
[1] = Safety and tolerability, multiple-dose study; format: in vivo, human (Japanese hemodialysis patients with SHPT)
Outline: (§1)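 Safety was assessed descriptively from AEs, vital signs, clinical laboratory tests and 12-lead ECGs (centrally analyzed, QTc by Fridericia). Anti-drug antibodies were measured by validated ELISA. Hypocalcemia was defined as cCa < 7.5 mg/dl. Dosing was a single i.v. injection after dialysis (5, 10 or 20 mg), or 2.5 or 5 mg i.v. three times weekly for 4 weeks. Each dose cohort started only after the earlier cohorts met the safety criteria.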

[2] = test system: serum albumin-corrected calcium (cCa); test: Serum cCa change, single-dose study; format: in vivo, human (Japanese hemodialysis patients with SHPT); settings: mean ± SD, n = 4
Outline: (§2)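 Japanese hemodialysis patients with SHPT received a single 5, 10 or 20 mg i.v. injection, or placebo, via the venous blood line after dialysis. Active groups had n = 4; placebo was pooled across cohorts. Serum iPTH, albumin-corrected Ca and P were measured by a central laboratory. Data are percent change from baseline over time, with mean maximum change from baseline, reported descriptively as mean ± SD.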

[3] = test system: serum intact parathyroid hormone (iPTH); test: Serum iPTH change, multiple-dose study; format: in vivo, human (Japanese hemodialysis patients with SHPT); settings: mean ± SD; for serum iPTH, percent change 30 minutes after injection / serum iPTH, percent change from baseline on day 3: multiple-dose study; for serum iPTH, percent change 30 minutes after injection: first injection, n = 8
Outline: (§3)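 Blood was drawn before each dialysis, plus serial samples after the day 1 and day 27 injections. Serum iPTH, BAP, TRACP-5b and FGF23 were measured centrally. Data are percent change from baseline, mean ± SD.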

[4] = Antibodies against etelcalcetide, ELISA; format: in vivo, human (Japanese hemodialysis patients with SHPT); settings: validated ELISA
[5] = Plasma etelcalcetide pharmacokinetics, multiple-dose study; format: in vivo, human (Japanese hemodialysis patients with SHPT); settings: for AUC(0-t) / Cmax: human, plasma, iv; for AUC(0-t): AUClast
Outline: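 Two cohorts of 11 hemodialysis patients with SHPT, randomized 8:3 to drug or placebo. Plasma drug was measured by LC/MS/MS, with samples taken before each dialysis. Per-subject noncompartmental Cmax and AUClast were compared for the day 1 and day 27 injections. Values are geometric mean (95% CI).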

[6] = test system: BAP, TRACP-5b, FGF23 serum levels; test: Serum BAP, TRACP-5b and FGF23, multiple-dose study; format: in vivo, human (Japanese hemodialysis patients with SHPT)
Outline: as §3

[7] = Safety and tolerability, single-dose study; format: in vivo, human (Japanese hemodialysis patients with SHPT)
Outline: as §1

[8] = Plasma etelcalcetide pharmacokinetics, single-dose study; format: in vivo, human (Japanese hemodialysis patients with SHPT); settings: human, iv
Outline: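 Japanese hemodialysis patients (≥20 y) with SHPT, iPTH ≥ 300 pg/ml and cCa ≥ 9.0 mg/dl, randomized 2:1 to drug or placebo in cohorts of 6. A single i.v. injection (5, 10 or 20 mg) was given via the venous blood line after dialysis. Plasma drug was measured by LC/MS/MS. Cmax and AUClast (to the last quantifiable point before the next hemodialysis) were derived per subject by noncompartmental analysis and reported as mean ± SD.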

[9] = test system: serum intact parathyroid hormone (iPTH); test: Serum iPTH change, single-dose study; format: in vivo, human (Japanese hemodialysis patients with SHPT); settings: for serum iPTH, mean maximum change from the baseline: mean ± SD, n = 4
Outline: as §2

[10] = cited from earlier work
[11] = test system: serum albumin-corrected calcium (cCa); test: Serum cCa change, multiple-dose study; format: in vivo, human (Japanese hemodialysis patients with SHPT); settings: mean ± SD
Outline: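 Randomized, double-blind, placebo-controlled, 16 centres. Patients: ≥20 y, hemodialysis 3×/week ≥90 days, iPTH ≥ 300 pg/ml, cCa ≥ 9.0 mg/dl, dialysate Ca ≥2.25 mEq/l. Blood taken before each dialysis; follow-up to day 55. Serum cCa measured centrally; percent change from baseline at day 55 or withdrawal.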

[12] = 2.5 mg i.v. 3 times weekly for 4 weeks
[13] = 5 mg i.v. 3 times weekly for 4 weeks
[14] = M1, 2.5 mg, n = 7, geometric mean (95% confidence interval)
[15] = M2, 5 mg, n = 8, geometric mean (95% confidence interval)
[16] = 2.5 mg, M1, 2.5 mg i.v. 3 times weekly for 4 weeks, day 1 (first administration), n = 8, mean ± SD
[17] = 5 mg, M2, 5 mg i.v. 3 times weekly for 4 weeks, day 1, n = 8, mean ± SD
[18] = 5 mg, M2, 5 mg i.v. 3 times weekly for 4 weeks, day 27, n = 8, mean ± SD

CC(=O)N[C@H](CSSC[C@H](N)C(=O)O)C(=O)N[C@H](C)C(=O)N[C@H](CCCNC(=N)N)C(=O)N[C@H](CCCNC(=N)N)C(=O)N[C@H](CCCNC(=N)N)C(=O)N[C@H](C)C(=O)N[C@H](CCCNC(=N)N)C(N)=O [etelcalcetide, Etelcalcetide]
serum P, percent change from the baseline at the end of the treatment or withdrawal (serum P; [12]): −14.68% ± 13.38%
serum P, percent change from the baseline at the end of the treatment or withdrawal (serum P; [13]): −13.79% ± 18.18%
serum P versus placebo (serum P; single-dose study, from 4 hours to day 4): remained lower
patients with AEs ([1]; 2.5 mg i.v. 3 times weekly for 4 weeks, 7 patients of 8): 87.5%
serious AE ([1]; 2.5 mg i.v. 3 times weekly, relationship to treatment not ruled out): cardiopulmonary arrest
serious AE ([1]; 5 mg i.v. 3 times weekly): no serious AE was reported
patients with AEs ([1]; 5 mg i.v. 3 times weekly for 4 weeks, 3 patients of 8): 37.5%
deaths ([1]; multiple-dose study): No deaths occurred
hypocalcemia with serum cCa < 7.5 mg/dl ([1]; multiple-dose study, 2.5 or 5 mg i.v. 3 times weekly for 4 weeks): No patients experienced hypocalcemia
serum cCa, mean maximum change from the baseline ([2]; single i.v. 5 mg): −7.26% ± 3.48%
serum cCa, mean maximum change from the baseline ([2]; single i.v. 10 mg): −6.79% ± 5.86%
serum cCa, mean maximum change from the baseline ([2]; single i.v. 20 mg): −14.26% ± 6.01%
serum iPTH, percent change from the baseline at the end of the study or at study withdrawal [3, 12]: −26.25% ± 26.94%
serum iPTH, percent change from the baseline at the end of the study or at study withdrawal [3, 13]: −45.65% ± 20.06%
serum iPTH, percent change 30 minutes after injection ([3]; 2.5 mg i.v.): −41.65% ± 19.36%
serum iPTH, percent change from baseline on day 3 ([3]; 2.5 mg i.v.): −24.25% ± 13.36%
serum iPTH, percent change 30 minutes after injection ([3]; 5 mg i.v.): −58.60% ± 6.47%
serum iPTH, percent change from baseline on day 3 ([3]; 5 mg i.v.): −32.64% ± 18.20%
antietelcalcetide antibodies ([4]; multiple-dose study): No antietelcalcetide antibodies were detected
antietelcalcetide antibodies ([4]; single-dose study): No antietelcalcetide antibodies were detected
AUClast ratio day 27/day 1 [5, 14]: 3.05 (2.91–3.19) ^c
Cmax ratio day 27/day 1 [5, 14]: 1.18 (0.86–1.62) ^c
AUClast ratio day 27/day 1 [5, 15]: 3.20 (2.87–3.57) ^c
Cmax ratio day 27/day 1 [5, 15]: 1.09 (0.90–1.32) ^c
AUC(0-t) [5, 16]: 600 ± 133 ng·h/mL
AUC(0-t) ([5]; 2.5 mg, M1, 2.5 mg i.v. 3 times weekly for 4 weeks, day 27 (last administration), n = 7, mean ± SD): 1830 ± 380 ng·h/mL
Cmax [5, 16]: 151 ± 56 ng/mL
AUC(0-t) [5, 17]: 1200 ± 560 ng·h/mL
AUC(0-t) [5, 18]: 3860 ± 1840 ng·h/mL
Cmax [5, 17]: 315 ± 89 ng/mL
Cmax [5, 18]: 356 ± 143 ng/mL
Cmax at week 4 relative to the initial dose ([5]; multiple-dose study): ≤ 1.18 times
mean AUClast following day 27 injection relative to day 1 injection ([5]; multiple-dose study, discussion): approximately 3 times
serum FGF23 ([6]; day 29): tended to decrease
serum BAP before hemodialysis ([6]; day 29, etelcalcetide groups): remained unchanged
serum TRACP-5b ([6]; day 29, etelcalcetide groups): a trend toward decreases
serum FGF23 ([6]; day 55): a trend toward a return to baseline levels
serum BAP before hemodialysis ([6]; day 55, etelcalcetide groups): trends toward decreases
serum TRACP-5b ([6]; day 55, etelcalcetide groups): a return to baseline
patients with AEs ([7]; single i.v. 10 mg, 1 patient of 4 (APTT), considered unrelated to treatment): 25.0%
hypocalcemia with cCa < 7.5 mg/dl ([7]; single i.v. 5, 10 or 20 mg): No patients developed hypocalcemia
deaths or serious adverse events ([7]; single-dose study, 5, 10 or 20 mg i.v.): No deaths or serious adverse events (AEs) were reported
AUC(0-t) ([8]; 5 mg): 1110 ± 360 ng·h/mL
Cmax ([8]; 5 mg): 236 ± 89 ng/mL
AUC(0-t) ([8]; 10 mg): 2550 ± 110 ng·h/mL
Cmax ([8]; 10 mg): 589 ± 88 ng/mL
AUC(0-t) ([8]; 20 mg): 5460 ± 680 ng·h/mL
Cmax ([8]; 20 mg): 999 ± 135 ng/mL
serum iPTH, mean maximum change from the baseline ([9]; single i.v. 5 mg): −50.43% ± 12.63%
serum iPTH, mean maximum change from the baseline ([9]; single i.v. 10 mg): −69.26% ± 11.35%
serum iPTH, percent change from the baseline ([9]; single i.v. 20 mg, at 56 hours): approximately −30%
tolerability ([10]; 3-times-weekly 5- and 10-mg doses for 4 weeks, non-Japanese patients): tolerable
tolerability ([10]; single i.v. injection at 5 to 60 mg, non-Japanese SHPT patients): tolerable
tolerability ([10]; single injection of 5 mg, healthy Japanese subjects, ref unpublished data): tolerable
serum cCa, mean percent change from the baseline at the end of the study or at withdrawal [11, 12]: −7.05% ± 4.60%
serum cCa, mean percent change from the baseline at the end of the study or at withdrawal [11, 13]: −12.75% ± 4.88%

Reference: article PMC5678849 (Kidney International Reports, 2017)
